Laboratory results reported in ChEMBL document CHEMBL1121831 (1981).

Assays:
[1] = target: Dihydrofolate reductase (Lactobacillus casei) (UniProt P00381); assay: Compound is evaluated for binding to Lactobacillus casei dihydrofolate reductase using kinetic assay; details: Lacticaseibacillus casei
L1210 [2] = assay: Compound is tested for the inhibition of growth of murine leukemia cells (L1210); type: functional; details: Mus musculus, read-out: ID50 (the source's name)
Outline: (§1)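 CEM human lymphoblastic and L1210 murine leukemia cells were grown in culture with drug for 48 h, at concentrations up to 10 μM. The read-out was growth inhibition, given as ID50 or, where ID50 was not reached, as percent inhibition at 10 μM. Values are averages of triplicate experiments.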

[3] = target: T1, Dihydrofolate reductase (Mus musculus) (UniProt P00375); assay: Compound is evaluated for binding to L1210 mouse leukemia cells dihydrofolate reductase using ligand-binding assay
T1 sequence (whole entry): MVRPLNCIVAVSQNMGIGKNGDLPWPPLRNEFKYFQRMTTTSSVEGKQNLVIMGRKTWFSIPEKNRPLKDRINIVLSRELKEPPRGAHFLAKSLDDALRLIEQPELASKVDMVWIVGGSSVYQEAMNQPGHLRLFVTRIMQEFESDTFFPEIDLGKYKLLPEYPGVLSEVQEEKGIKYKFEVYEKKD

CCRF-CEM [4] = assay: Compound was tested for the inhibition of growth of human lymphoblastic leukemia cells (CEM); type: functional; details: read-out: ID50 (the source's name); outline: as §1
[5] = target: Dihydrofolate reductase (Lactobacillus casei) (UniProt P00381); assay: Affinity for partially purified bacterial (Lactobacillus casei) dihydrofolate reductase; details: Lacticaseibacillus casei
[6] = target: T1, Dihydrofolate reductase (Mus musculus); assay: Affinity for mammalian (L1210 mouse leukemia) dihydrofolate reductase
Outline: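 Partially purified DHFR from L1210 cells, diluted 8-fold in 0.1 M KH2PO4 (pH 6.2) with 0.1% BSA and 1 mM NADPH, then held on ice 5 min. Competition with [3H]MTX over serial 5-fold dilutions starting from a 6 μM solution, 5 min at 0 °C. Unbound ligand removed with Norite charcoal and the supernatant counted; ID50 (50% drop in bound label) read from a logit-log plot.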

L1210 [7] = assay: Compound was tested for the inhibition of growth of murine leukemia cells (L1210); type: functional; details: Mus musculus, read-out: ID50 (the source's name); outline: as §1
CCRF-CEM (Homo sapiens) = assay: Percent inhibition of human lymphoblastic leukemia cell growth (48h) at 10 uM
CCRF-CEM [8] = assay: Compound is tested for the inhibition of growth of human lymphoblastic leukemia cells (CEM); type: functional; details: read-out: ID50 (the source's name); outline: as §1
L1210 [9] = assay: Compound is evaluated for percent increase in against L1210 leukemia in mice, at dose 15 mg/kg; type: functional; details: Mus musculus
Outline: (§2)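 B6D2F1 mice were inoculated ip with 10⁵ L1210 cells on day 0. Drug was given ip on days 1, 4 and 7 (q3d) as a suspension in 10% Tween 80 or 1:1:8 emulphor–ethanol–water, or as the disodium salt in water. The read-out was median survival of treated versus control mice (T/C, days), expressed as % increase in life span.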

L1210 [10] = assay: Compound is evaluated for percent increase in against L1210 leukemia in mice, at dose 30 mg/kg; type: functional; details: Mus musculus, L1210, dose 30 mg/kg; outline: as §2
Mus musculus [11] = assay: Compound is evaluated for activity against L1210 leukemia in mice, at dose 60 mg/kg expressed as T/C=18/9; type: functional
Outline: (§3)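 B6D2F1 mice were inoculated ip with 10^5 L1210 cells on day 0. Test agents were given ip on days 1, 4 and 7 in 10% Tween 80 or a 1:1:8 emulphor-ethanol-water suspension; MTX was given ip as the disodium salt in water. Groups were mostly five mice. Read-out was median survival of treated vs control mice (days) and % increase in life span.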

Mus musculus [12] = assay: Compound is evaluated for activity against L1210 leukemia in mice, at dose 15 mg/kg expressed as T/C=15.5/9; type: functional; outline: as §3
Mus musculus [13] = assay: Compound is evaluated for activity against L1210 leukemia in mice, at dose 30 mg/kg expressed as T/C=16.5/9; type: functional; outline: as §3
RBL-1 [14] = assay: Compound is tested for the inhibition of growth of rat basophilic leukemia (RBL)cells; type: functional; details: read-out: ID50 (the source's name)
L1210 [15] = assay: Compound is evaluated for activity against L1210 leukemia in mice, at dose 160 mg/kg; type: functional, Mus musculus; outline: as §3
L1210 [16] = assay: Compound is evaluated for activity against L1210 leukemia in mice, at dose 80 mg/kg; type: functional, Mus musculus; outline: as §3
L1210 [17] = assay: Compound is evaluated for percent increase in life span against L1210 leukemia in mice, at dose 80 mg/kg; type: functional; details: Mus musculus; outline: as §2
L1210 [18] = assay: Compound is evaluated for percent increase in life span against L1210 leukemia in mice, at dose 160 mg/kg; type: functional; details: Mus musculus; outline: as §2
Mus musculus [19] = assay: Compound is evaluated for activity against L1210 leukemia in mice, at dose 80 mg/kg expressed as T/C=11/9; type: functional; outline: as §3
Mus musculus [20] = assay: Compound is evaluated for activity against L1210 leukemia in mice, at dose 160 mg/kg expressed as T/C=15/9; type: functional; outline: as §3
L1210 [21] = assay: Compound is evaluated for activity against L1210 leukemia in mice, at dose 15 mg/kg in experiment 1; type: functional, Mus musculus; outline: as §3
L1210 [22] = assay: Compound is evaluated for activity against L1210 leukemia in mice, at dose 20 mg/kg in experiment 2; type: functional, Mus musculus; outline: as §3
L1210 [23] = assay: Compound is evaluated for activity against L1210 leukemia in mice, at dose 40 mg/kg in experiment 2; type: functional, Mus musculus; outline: as §3
L1210 [24] = assay: Compound is evaluated for activity against L1210 leukemia in mice, at dose 7.5 mg/kg in experiment 1; type: functional, Mus musculus; outline: as §3
L1210 [25] = assay: Compound is evaluated for percent increase in life span against L1210 leukemia in mice, at dose 20 mg/kg in experiment 2; type: functional; details: Mus musculus; outline: as §2
L1210 [26] = assay: Compound is evaluated for percent increase in life span against L1210 leukemia in mice, at dose 40 mg/kg in experiment 2; type: functional; details: Mus musculus; outline: as §2
L1210 [27] = assay: Compound is evaluated for percent increase in life span against L1210 leukemia in mice, at dose 7.5 mg/kg in experiment 1; type: functional; details: Mus musculus; outline: as §2
L1210 [28] = assay: Compound is evaluated for percent increase in life span against L1210 leukemia in mice, at dose 15 mg/kg in experiment 1; type: functional; details: Mus musculus; outline: as §2
Mus musculus [29] = assay: Compound is evaluated for activity against L1210 leukemia in mice, at dose 7.5 mg/kg expressed as T/C in experiment 1; type: functional; outline: as §3
Mus musculus [30] = assay: Compound is evaluated for activity against L1210 leukemia in mice, at dose 15 mg/kg expressed as T/C in experiment 1; type: functional; outline: as §3
Mus musculus [31] = assay: Compound is evaluated for activity against L1210 leukemia in mice, at dose 20 mg/kg expressed as T/C in experiment 2; type: functional; outline: as §3
Mus musculus [32] = assay: Compound is evaluated for activity against L1210 leukemia in mice, at dose 40 mg/kg expressed as T/C in experiment 2; type: functional; outline: as §3
RBL-1 [33] = assay: Compound was tested for the inhibition of growth of rat basophilic leukemia (RBL) cells; type: functional; details: read-out: ID50 (the source's name)

Sequence of Dihydrofolate reductase (Lactobacillus casei) (P00381 whole entry): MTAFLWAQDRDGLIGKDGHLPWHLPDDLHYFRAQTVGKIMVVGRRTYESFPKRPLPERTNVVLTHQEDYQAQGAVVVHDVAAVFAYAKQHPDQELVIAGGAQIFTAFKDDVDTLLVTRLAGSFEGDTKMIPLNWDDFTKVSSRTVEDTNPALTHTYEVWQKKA

SMILES: CN(Cc1cnc2nc(N)nc(N)c2n1)c1ccc(C(=O)NC(CCC(=O)N2CCCCC2)C(=O)N2CCCCC2)cc1 (centres undefined)
- ID50 [1]: 250 nM
- IC50 (L1210 [2]): > 10000 nM
- ID50 [3]: 12 nM

SMILES: CC(NC(=O)CCC(NC(=O)c1ccc(N(C)Cc2cnc3nc(N)nc(N)c3n2)cc1)C(=O)NC(C)c1ccccc1)c1ccccc1 (centres undefined)
- IC50 (CCRF-CEM [4]): > 10000 nM
- ID50 [5]: 310 nM
- ID50 [6]: 11 nM
- IC50 (L1210 [7]): > 10000 nM
- inhibition at 10 µM (CCRF-CEM (Homo sapiens)): 25%

SMILES: CN(Cc1cnc2nc(N)nc(N)c2n1)c1ccc(C(=O)N[C@@H](CCC(=O)O)C(=O)O)cc1 [METHOTREXATE]
- IC50 (CCRF-CEM [8]): 3 nM
- IC50 (L1210 [2]): 10 nM
- ILS at 15 mg/kg (L1210 [9]): 72%
- ILS at 30 mg/kg (L1210 [10]): 83%
- Median T/C (Mus musculus [11]): 18 days
- Median T/C (Mus musculus [12]): 15.5 days
- Median T/C (Mus musculus [13]): 16.5 days
- IC50 (RBL-1 [14]): 3 nM

SMILES: COc1ccc(CNC(=O)CCC(NC(=O)c2ccc(N(C)Cc3cnc4nc(N)nc(N)c4n3)cc2)C(=O)NCc2ccc(OC)cc2)cc1 (centres undefined)
- IC50 (CCRF-CEM [8]): > 10000 nM
- ID50 [1]: 400 nM
- MTX equivalent (L1210 [15]): 128 mg/kg
- MTX equivalent (L1210 [16]): 64 mg/kg
- IC50 (L1210 [2]): 8200 nM
- ILS at 80 mg/kg (L1210 [17]): 22%
- ILS at 160 mg/kg (L1210 [18]): 66%
- Median T/C (Mus musculus [19]): 11 days
- Median T/C (Mus musculus [20]): 15 days
- inhibition at 10 µM (CCRF-CEM (Homo sapiens)): 44%
- ID50 [3]: 130 nM

SMILES: CN(Cc1cnc2nc(N)nc(N)c2n1)c1ccc(C(=O)NC(CCC(=O)NO)C(=O)O)cc1 (centres undefined)
- IC50 (CCRF-CEM [8]): 250 nM
- ID50 [1]: 30 nM
- MTX equivalent (L1210 [21]): 14.6 mg/kg
- MTX equivalent (L1210 [22]): 19.4 mg/kg
- MTX equivalent (L1210 [23]): 38.8 mg/kg
- MTX equivalent (L1210 [24]): 7.3 mg/kg
- IC50 (L1210 [2]): 62 nM
- ILS at 20 mg/kg (L1210 [25]): 89%
- ILS at 40 mg/kg (L1210 [26]): 111%
- ILS at 7.5 mg/kg (L1210 [27]): 50%
- ILS at 15 mg/kg (L1210 [28]): 60%
- Median T/C (Mus musculus [29]): 15 days
- Median T/C (Mus musculus [30]): 16 days
- Median T/C (Mus musculus [31]): 17 days
- Median T/C (Mus musculus [32]): 19 days
- ID50 [3]: 4.8 nM

SMILES: CN(Cc1cnc2nc(N)nc(N)c2n1)c1ccc(C(=O)NC(CCC(=O)NC23CC4CC(CC(C4)C2)C3)C(=O)NC23CC4CC(CC(C4)C2)C3)cc1 (centres undefined)
- IC50 (CCRF-CEM [4]): > 10000 nM
- ID50 [1]: 6300 nM
- IC50 (L1210 [7]): 3400 nM
- IC50 (RBL-1 [33]): 1600 nM
- inhibition at 10 µM (CCRF-CEM (Homo sapiens)): 38%
- ID50 [3]: 3100 nM
